The source made the active and inactive calls. No cut-off for these calls is given here.
Tests used:
[1] = target: T1, Alpha-2A adrenergic receptor (Homo sapiens) (UniProt P08913); experiment: Antagonist activity at human alpha2A adrenoceptor expressed in CHO cells assessed as effect on agonist-induced extracellular acidification by microphysiometry; type: functional, cell-based
T1 sequence (whole entry): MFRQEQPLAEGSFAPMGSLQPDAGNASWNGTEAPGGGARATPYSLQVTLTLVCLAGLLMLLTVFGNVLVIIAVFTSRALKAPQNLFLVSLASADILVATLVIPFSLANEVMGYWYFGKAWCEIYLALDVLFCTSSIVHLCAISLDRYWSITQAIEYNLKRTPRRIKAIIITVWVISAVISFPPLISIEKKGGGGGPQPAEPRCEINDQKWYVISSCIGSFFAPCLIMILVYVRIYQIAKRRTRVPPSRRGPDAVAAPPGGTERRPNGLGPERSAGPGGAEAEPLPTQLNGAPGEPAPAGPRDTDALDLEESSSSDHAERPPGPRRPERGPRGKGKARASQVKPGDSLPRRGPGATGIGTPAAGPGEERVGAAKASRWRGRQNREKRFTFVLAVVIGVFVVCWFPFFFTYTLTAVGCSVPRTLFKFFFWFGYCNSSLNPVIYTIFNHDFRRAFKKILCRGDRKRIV
Procedure, shortened: (§1)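 CHO cells stably expressing one human α2-AR subtype were run on the Cytosensor microphysiometer with bicarbonate-free DMEM perfusion. […] Kb = M/(concentration ratio − 1), where the ratio is EC50 with antagonist over EC50 without. Reported as pKb, mean ± SEM of 3–6 experiments.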

[2] = target: T2, Alpha-2B adrenergic receptor (Homo sapiens) (UniProt P18089); experiment: Antagonist activity at human alpha2B adrenoceptor expressed in CHO cells assessed as effect on agonist-induced extracellular acidification by microphysiometry; type: functional, cell-based; procedure, shortened: as §1
T2 sequence (whole entry): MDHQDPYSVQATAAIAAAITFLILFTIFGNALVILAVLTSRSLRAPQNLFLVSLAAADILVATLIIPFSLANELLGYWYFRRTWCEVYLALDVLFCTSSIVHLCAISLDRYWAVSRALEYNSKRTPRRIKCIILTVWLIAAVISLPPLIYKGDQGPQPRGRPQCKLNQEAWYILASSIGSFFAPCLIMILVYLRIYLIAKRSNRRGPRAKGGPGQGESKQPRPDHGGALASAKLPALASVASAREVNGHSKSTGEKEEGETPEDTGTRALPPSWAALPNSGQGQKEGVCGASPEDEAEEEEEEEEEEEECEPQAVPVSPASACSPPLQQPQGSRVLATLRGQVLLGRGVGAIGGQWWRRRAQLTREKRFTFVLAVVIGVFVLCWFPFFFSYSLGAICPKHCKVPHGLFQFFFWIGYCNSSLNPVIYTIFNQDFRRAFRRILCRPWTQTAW

[3] = target: T3, Alpha-2C adrenergic receptor (Homo sapiens) (UniProt P18825); experiment: Agonist activity at human Alpha-2C adrenoceptor expressed in CHO cells assessed as induction of extracellular acidification by microphysiometry relative to (-)noradrenaline; type: functional, cell-based
T3 sequence (whole entry): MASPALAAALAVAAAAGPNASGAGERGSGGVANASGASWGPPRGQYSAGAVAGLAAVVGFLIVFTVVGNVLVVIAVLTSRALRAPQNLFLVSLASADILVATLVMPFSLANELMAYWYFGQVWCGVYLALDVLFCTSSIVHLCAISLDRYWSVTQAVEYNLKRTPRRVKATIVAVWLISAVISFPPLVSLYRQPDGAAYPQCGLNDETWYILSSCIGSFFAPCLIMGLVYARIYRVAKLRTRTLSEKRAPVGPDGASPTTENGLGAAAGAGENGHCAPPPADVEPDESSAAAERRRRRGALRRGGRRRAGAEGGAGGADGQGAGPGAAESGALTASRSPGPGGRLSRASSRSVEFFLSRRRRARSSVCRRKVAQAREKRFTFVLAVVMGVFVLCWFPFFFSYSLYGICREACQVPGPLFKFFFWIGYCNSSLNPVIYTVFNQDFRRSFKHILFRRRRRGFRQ
Procedure, shortened: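 Cytosensor microphysiometry on CHO cells stably expressing one human α2-AR subtype, seeded at 3 × 10⁵ cells/cup and grown 24 h at 37 °C. Cells were perfused with bicarbonate-free DMEM and exposed to agonist for 4 min, with 30 min washes between exposures. The read-out is the change in acidification rate: peak after agonist minus the mean of three prior readings. […] Mean ± SEM, 3–6 experiments.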

[4] = target: T4, Alpha-2A adrenergic receptor (Homo sapiens, UniProt P08913); experiment: Displacement of [3H]RX821002 from human alpha2A adrenoceptor expressed in CHO cells; type: cell-based
T4 sequence (P08913 whole entry): T1 sequence (whole entry)
Procedure, shortened: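 Crude membranes from CHO cells expressing human α2A-AR were incubated in Tris-Mg buffer (50 mM Tris-HCl, 0.5 mM MgCl₂, pH 7.5). Ki came from one- or two-site nonlinear regression and is given as pKi.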

[5] = target: T5, Alpha-2B adrenergic receptor (Homo sapiens, UniProt P18089); experiment: Displacement of [3H]RX821002 from human alpha2B adrenoceptor expressed in CHO cells; type: cell-based
T5 sequence (P18089 whole entry): T2 sequence (whole entry)
Procedure, shortened: (§2)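 Buffer was Tris-Mg (50 mM Tris-HCl, 0.5 mM MgCl2, pH 7.5), competitor 10^-9 to 10^-4 M, 30 min at room temperature. Bound ligand was filtered and counted. Ki by nonlinear one- or two-site fit, reported as pKi.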

[6] = target: T6, Alpha-2C adrenergic receptor (Homo sapiens, UniProt P18825); experiment: Displacement of [3H]RX821002 from human Alpha-2C adrenoceptor expressed in CHO cells; type: cell-based; procedure, shortened: as §2
T6 sequence (P18825 whole entry): T3 sequence (whole entry)

[7] = target: T6, Alpha-2C adrenergic receptor; experiment: Agonist activity at human Alpha-2C adrenoceptor expressed in CHO cells assessed as induction of extracellular acidification by microphysiometry; type: functional, cell-based
Procedure, shortened: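 Cytosensor microphysiometry on CHO cells stably expressing one human α2-AR subtype, seeded at 3 × 10⁵ cells/cup and grown 24 h at 37 °C. Cells were perfused with bicarbonate-free DMEM and exposed to agonist for 4 min, with 30 min washes between exposures. The read-out is the change in acidification rate: peak after agonist minus the mean of three prior readings. Mean ± SEM, 3–6 experiments.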

Mus musculus [8] = experiment: Enhancement of morphine-induced analgesic effect in CD1 mouse at 0.05 mg/kg, ip administered 15 mins before morphine dosing measured 30 to 240 mins post morphine challenge by radiant heat tail flick test; type: functional, organism-based; set-up: dose 0.05 mg/kg
Procedure, shortened: (§3)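 Male CD-1 mice (25–35 g) received test agent 0.05 mg/kg ip or vehicle 15 min before morphine 5 mg/kg sc. Radiant-heat tail-flick to the lower third of the tail; baseline latency (2–3 s) is the mean of two trials. Latencies were read at 30, 60, 90, 120 and 240 min and expressed as %MPE. 7–8 mice per group, mean ± SEM.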

Mus musculus [9] = experiment: Analgesic effect in CD1 mouse at 0.05 mg/kg, ip by radiant heat tail flick test; type: functional, organism-based; set-up: dose 0.05 mg/kg; procedure, shortened: as §3
[10] = target: T2, Alpha-2B adrenergic receptor (Homo sapiens); conditions: CHO
Mus musculus [11] = experiment: Enhancement of morphine-induced analgesic effect in CD1 mouse at 0.05 mg/kg, ip administered 15 mins before morphine dosing measured 30 to 240 mins post morphine challenge in presence of Alpha-2C adrenergic receptor antagonist yohimbine by radiant heat tail flick test; type: functional, organism-based; set-up: dose 0.05 mg/kg
Procedure, shortened: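 Male CD-1 mice got yohimbine 1.250 mg/kg ip 15 min before test agent (0.05 mg/kg ip). Test agent was given 15 min before morphine 5 mg/kg sc. Radiant-heat tail-flick latency was read 30–240 min after morphine and expressed as %MPE.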

Mus musculus [12] = experiment: Reduction in morphine tolerance acquisition in CD1 mouse assessed as morphine analgesic effect incidence at 0.05 mg/kg, ip administered as single dose 15 mins before last morphine dosing on test day post morphine challenge by radiant heat tail flick test; type: functional
Procedure, shortened: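 Tolerance was induced in male CD-1 mice with morphine 10 mg/kg sc twice daily at 12 h intervals for 5 days. On day 5, test agent 0.05 mg/kg ip was given once, 15 min before the last morphine injection. Tail-flick antinociception was read 30 min after that injection and expressed as %MPE, with day 1 vs day 5 compared.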

Mus musculus [13] = experiment: Reduction in morphine dependence expression in CD1 mouse assessed as decrease in expression of naloxone-precipitated withdrawal syndrome at 0.05 mg/kg, ip administered as single dose […] on test day post morphine challenge […]; type: functional, organism-based; set-up: dose 0.05 mg/kg
Mus musculus [14] = experiment: Toxicity in CD1 mouse assessed as effect on sleep duration at 0.05 mg/kg, ip by pentobarbital sodium induced sleep time assay; type: organism-based; set-up: dose 0.05 mg/kg, route intraperitoneal; conditions: in vivo
Procedure, shortened: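 Male CD-1 mice (n = 10 per group) were given test agent 0.05 mg/kg or vehicle, then sodium pentobarbital 50 mg/kg ip 15 min later. Sleep duration, the time from loss to regain of the righting reflex, was recorded in seconds. Mean ± SEM.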

Mus musculus [15] = experiment: Reduction in morphine tolerance acquisition in CD1 mouse assessed as morphine analgesic effect incidence at 0.05 mg/kg, ip bid administered 15 mins before last morphine dosing by radiant heat tail flick test; type: functional, organism-based; set-up: dose 0.05 mg/kg
Mus musculus [16] = experiment: Reduction in morphine dependence expression in CD1 mouse assessed as decrease in expression of naloxone-precipitated withdrawal syndrome at 0.05 mg/kg, ip bid administered 15 mins before last morphine dosing […]; type: functional, organism-based; set-up: dose 0.05 mg/kg
Procedure, shortened: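 In male CD-1 mice, morphine 10 mg/kg sc was given twice daily at 12 h intervals for 6 days, with test agent 0.05 mg/kg ip 15 min before each morphine dose. Jumping was counted, and somatic signs were scored as the sum of rearing, forepaw tremor and teeth chatter. Blind observers; mean ± SEM.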

| Structure (SMILES) | pKb [1] | pKb [2] | Intrinsic activity [3] | Ki [4] [nM] | Ki [5] [nM] | Ki [6] [nM] | EC50 [7] [nM] | also measured |
| --- | --- | --- | --- | --- | --- | --- | --- | --- |
| C[C@@H](Oc1ccccc1-c1cccc([N+](=O)[O-])c1)C1=NCCN1 | 7.11 | 6.07 | 0.8 |  |  |  |  |  |
| Clc1cccc(Cl)c1NC1=NCCN1 |  |  | 0.6 |  |  |  |  |  |
| C[C@@H](Oc1ccccc1C1CC1)C1=NCCN1 | 6.9 |  | 0.5 | 44.7 | 562 | 126 | 126 | Activity (Mus musculus [8]): Active; Activity (Mus musculus [9]): inactive; pEC50 [10]: inactive |
| C[C@@H](Oc1ccccc1-c1cccc(O)c1)C1=NCCN1 | 6.4 | 5.67 | 1 | 39.8 | 316 | 31.6 | 25.1 |  |
| CC(Oc1ccccc1-c1cccc(O)c1)C1=NCCN1 (racemic) | 6.2 |  | 1.15 |  |  |  |  |  |
| C[C@H](Oc1ccccc1-c1cccc(O)c1)C1=NCCN1 | 6 | 5.5 | 0.65 | 97.7 | 1000 | 112 | 2510 |  |
| C[C@H](Oc1ccccc1-c1ccccc1)C1=NCCN1 |  |  | 0.9 |  |  |  |  |  |
| CC(Oc1ccccc1-c1ccccc1)C1=NCCN1 (racemic) |  |  | 0.8 |  |  |  |  |  |
| C=CCc1ccccc1O[C@H](C)C1=NCCN1 | 7.4 |  | 0.5 |  | 562 | 178 | 186 | Activity (Mus musculus [8]): Active; Activity (Mus musculus [9]): inactive; Activity (Mus musculus [11]): inactive; Activity (Mus musculus [12]): inactive; Activity (Mus musculus [13]): Active; Activity (Mus musculus [14]): Non-toxic; Activity (Mus musculus [15]): Active; Activity (Mus musculus [16]): Active; pEC50 [10]: inactive |
